Reference: the M2OR odorant receptor database
Positions count from the first letter of the chain named.

Columns and labels:
Conditions in all cases: stereoisomer not certain
[1] = target: T1, OR6C65 (Homo sapiens) (UniProt A6NJZ3)
T1 sequence (whole entry): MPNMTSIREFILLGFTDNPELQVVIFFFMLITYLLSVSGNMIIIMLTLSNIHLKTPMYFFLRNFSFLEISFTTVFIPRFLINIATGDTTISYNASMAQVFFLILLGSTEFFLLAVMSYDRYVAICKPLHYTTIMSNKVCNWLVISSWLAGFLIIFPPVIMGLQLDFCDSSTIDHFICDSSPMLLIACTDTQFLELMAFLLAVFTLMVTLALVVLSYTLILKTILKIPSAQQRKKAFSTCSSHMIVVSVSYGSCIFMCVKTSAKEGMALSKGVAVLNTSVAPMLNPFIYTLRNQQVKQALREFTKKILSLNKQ
Outline: (§1)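 Whether a receptor–molecule pair is responsive (active) rests on the original authors' judgment that its measured signal was statistically different from baseline. Pairs without that judgment are non-responsive (inactive). Sources used varied assay methods, commonly transient luciferase assays in mammalian cell lines.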

[2] = target: T2, OR6C68 (Homo sapiens) (UniProt A6NDL8)
T2 sequence (whole entry): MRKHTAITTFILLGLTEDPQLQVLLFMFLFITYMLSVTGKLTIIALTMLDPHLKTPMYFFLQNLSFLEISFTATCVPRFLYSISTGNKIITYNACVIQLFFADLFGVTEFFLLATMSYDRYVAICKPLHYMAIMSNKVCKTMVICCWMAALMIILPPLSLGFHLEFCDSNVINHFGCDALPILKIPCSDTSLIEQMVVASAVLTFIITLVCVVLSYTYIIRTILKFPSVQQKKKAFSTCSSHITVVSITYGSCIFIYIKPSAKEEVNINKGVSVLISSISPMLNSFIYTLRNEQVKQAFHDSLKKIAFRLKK
Outline: as §1

[3] = target: T3, OR6C70 (Homo sapiens) (UniProt A6NIJ9)
T3 sequence (whole entry): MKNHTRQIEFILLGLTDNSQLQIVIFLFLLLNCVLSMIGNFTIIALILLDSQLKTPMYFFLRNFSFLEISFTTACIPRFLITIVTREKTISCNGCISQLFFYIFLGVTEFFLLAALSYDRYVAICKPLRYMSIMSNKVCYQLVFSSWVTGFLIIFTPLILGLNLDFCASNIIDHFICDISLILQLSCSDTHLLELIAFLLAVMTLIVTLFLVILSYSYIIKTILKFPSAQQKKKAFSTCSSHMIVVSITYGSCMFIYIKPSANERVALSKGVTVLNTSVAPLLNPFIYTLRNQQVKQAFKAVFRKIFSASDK
Outline: as §1

[4] = target: T4, OR6C74 (Homo sapiens) (UniProt A6NCV1)
T4 sequence (whole entry): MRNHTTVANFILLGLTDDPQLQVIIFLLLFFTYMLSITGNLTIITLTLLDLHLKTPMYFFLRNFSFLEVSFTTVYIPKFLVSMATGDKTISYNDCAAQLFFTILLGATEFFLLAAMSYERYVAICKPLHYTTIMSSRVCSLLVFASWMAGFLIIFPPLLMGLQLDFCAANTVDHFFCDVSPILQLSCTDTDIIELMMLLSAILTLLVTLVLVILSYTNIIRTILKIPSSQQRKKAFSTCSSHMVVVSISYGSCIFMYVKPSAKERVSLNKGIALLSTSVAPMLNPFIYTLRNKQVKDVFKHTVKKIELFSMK
Outline: as §1

[5] = target: T5, OR6C75 (Homo sapiens) (UniProt A6NL08)
T5 sequence (whole entry): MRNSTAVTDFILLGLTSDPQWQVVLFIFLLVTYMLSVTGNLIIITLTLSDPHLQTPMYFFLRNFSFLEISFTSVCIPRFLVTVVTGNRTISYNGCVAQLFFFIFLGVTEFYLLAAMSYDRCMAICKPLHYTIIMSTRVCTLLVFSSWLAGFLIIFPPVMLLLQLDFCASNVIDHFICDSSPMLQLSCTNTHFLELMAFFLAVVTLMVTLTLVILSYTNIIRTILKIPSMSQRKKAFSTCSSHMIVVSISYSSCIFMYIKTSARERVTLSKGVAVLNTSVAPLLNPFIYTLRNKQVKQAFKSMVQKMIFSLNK
Outline: as §1

[6] = target: T6, OR6C76 (Homo sapiens) (UniProt A6NM76)
T6 sequence (whole entry): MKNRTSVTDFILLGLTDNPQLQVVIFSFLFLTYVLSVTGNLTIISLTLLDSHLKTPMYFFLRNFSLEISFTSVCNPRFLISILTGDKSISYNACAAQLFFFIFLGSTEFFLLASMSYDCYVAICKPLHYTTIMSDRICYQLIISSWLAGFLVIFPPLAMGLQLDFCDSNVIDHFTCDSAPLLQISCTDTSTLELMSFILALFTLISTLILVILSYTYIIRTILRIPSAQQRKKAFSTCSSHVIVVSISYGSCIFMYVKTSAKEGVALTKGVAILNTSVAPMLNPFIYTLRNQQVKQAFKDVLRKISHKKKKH
Outline: as §1

[7] = target: T7, OR6F1 (Homo sapiens) (UniProt Q8NGZ6)
T7 sequence (whole entry): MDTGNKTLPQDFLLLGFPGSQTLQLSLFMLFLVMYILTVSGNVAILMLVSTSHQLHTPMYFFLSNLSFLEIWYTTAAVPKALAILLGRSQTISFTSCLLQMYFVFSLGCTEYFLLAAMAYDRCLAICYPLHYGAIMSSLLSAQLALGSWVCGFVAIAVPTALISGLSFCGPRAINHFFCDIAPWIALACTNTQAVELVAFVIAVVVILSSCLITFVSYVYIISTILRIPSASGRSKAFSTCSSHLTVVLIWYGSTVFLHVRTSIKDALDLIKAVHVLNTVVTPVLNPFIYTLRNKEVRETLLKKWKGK
Outline: as §1

[8] = target: T8, OR6J1 (Homo sapiens) (UniProt Q8NGC5)
T8 sequence (whole entry): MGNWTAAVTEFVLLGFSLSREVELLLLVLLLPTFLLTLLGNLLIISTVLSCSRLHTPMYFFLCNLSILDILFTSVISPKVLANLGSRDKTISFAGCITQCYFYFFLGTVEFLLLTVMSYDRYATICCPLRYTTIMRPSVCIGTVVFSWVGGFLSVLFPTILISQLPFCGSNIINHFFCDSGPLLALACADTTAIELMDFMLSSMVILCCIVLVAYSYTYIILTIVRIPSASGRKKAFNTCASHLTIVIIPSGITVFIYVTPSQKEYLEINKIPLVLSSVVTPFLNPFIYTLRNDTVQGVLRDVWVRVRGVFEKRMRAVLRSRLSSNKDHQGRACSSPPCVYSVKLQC
Outline: as §1

[9] = target: T9, OR6K2 (Homo sapiens) (UniProt Q8NGY2)
T9 sequence (whole entry): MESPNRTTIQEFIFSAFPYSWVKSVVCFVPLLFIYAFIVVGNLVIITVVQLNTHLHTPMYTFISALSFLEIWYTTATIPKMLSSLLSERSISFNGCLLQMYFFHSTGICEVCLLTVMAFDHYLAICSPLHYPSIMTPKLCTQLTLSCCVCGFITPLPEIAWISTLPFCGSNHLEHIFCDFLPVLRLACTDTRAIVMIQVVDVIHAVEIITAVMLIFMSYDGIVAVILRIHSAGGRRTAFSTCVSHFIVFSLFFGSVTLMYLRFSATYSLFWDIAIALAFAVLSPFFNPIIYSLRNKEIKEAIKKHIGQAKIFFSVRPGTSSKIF
Outline: as §1

[10] = target: T10, OR6K3 (Homo sapiens) (UniProt Q8NGY3)
T10 sequence (whole entry): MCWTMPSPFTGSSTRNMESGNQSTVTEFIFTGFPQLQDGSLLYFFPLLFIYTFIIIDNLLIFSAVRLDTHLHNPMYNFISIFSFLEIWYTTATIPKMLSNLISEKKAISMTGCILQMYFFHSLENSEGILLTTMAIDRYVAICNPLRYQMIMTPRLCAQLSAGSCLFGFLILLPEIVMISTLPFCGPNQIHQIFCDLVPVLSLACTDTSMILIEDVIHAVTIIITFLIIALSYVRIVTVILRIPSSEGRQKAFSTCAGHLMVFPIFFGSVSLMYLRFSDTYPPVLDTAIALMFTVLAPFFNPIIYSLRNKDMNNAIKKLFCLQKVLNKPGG
Outline: as §1

[11] = target: T11, OR6K6 (Homo sapiens) (UniProt Q8NGW6)
T11 sequence (whole entry): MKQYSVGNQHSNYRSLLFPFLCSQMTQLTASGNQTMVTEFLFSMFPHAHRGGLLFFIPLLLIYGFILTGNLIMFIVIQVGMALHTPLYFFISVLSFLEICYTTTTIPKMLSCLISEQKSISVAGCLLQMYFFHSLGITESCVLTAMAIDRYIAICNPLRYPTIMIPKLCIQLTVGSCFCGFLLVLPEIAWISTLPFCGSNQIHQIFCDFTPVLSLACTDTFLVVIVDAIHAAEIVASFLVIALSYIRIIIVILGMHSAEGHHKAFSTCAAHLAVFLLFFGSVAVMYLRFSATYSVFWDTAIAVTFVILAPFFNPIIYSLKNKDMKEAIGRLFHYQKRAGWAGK
Outline: as §1

[12] = target: T12, OR6M1 (Homo sapiens) (UniProt Q8NGM8)
T12 sequence (whole entry): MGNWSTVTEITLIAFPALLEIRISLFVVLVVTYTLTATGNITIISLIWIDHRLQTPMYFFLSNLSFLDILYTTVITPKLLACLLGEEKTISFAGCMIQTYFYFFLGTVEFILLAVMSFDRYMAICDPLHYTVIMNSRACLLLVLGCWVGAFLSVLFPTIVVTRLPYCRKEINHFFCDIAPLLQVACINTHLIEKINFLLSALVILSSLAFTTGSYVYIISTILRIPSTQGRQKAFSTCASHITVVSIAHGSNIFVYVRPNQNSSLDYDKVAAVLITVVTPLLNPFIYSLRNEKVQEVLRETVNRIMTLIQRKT
Outline: as §1

[13] = test system: T13, OR6M1 T276K
T13 sequence (whole entry): T12 sequence (whole entry) with T276K
Outline: as §1

[14] = target: T14, OR6N1 (Homo sapiens) (UniProt Q8NGY5)
T14 sequence (whole entry): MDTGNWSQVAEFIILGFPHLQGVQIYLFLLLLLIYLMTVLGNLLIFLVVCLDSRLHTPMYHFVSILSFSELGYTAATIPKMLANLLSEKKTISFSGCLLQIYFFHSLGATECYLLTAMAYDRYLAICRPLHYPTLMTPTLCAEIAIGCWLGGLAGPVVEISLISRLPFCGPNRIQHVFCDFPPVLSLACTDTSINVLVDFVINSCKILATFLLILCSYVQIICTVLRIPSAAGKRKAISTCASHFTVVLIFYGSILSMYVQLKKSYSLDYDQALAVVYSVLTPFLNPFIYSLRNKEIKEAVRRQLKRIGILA
Outline: as §1

[15] = target: T15, OR6N2 (Homo sapiens) (UniProt Q8NGY6)
T15 sequence (whole entry): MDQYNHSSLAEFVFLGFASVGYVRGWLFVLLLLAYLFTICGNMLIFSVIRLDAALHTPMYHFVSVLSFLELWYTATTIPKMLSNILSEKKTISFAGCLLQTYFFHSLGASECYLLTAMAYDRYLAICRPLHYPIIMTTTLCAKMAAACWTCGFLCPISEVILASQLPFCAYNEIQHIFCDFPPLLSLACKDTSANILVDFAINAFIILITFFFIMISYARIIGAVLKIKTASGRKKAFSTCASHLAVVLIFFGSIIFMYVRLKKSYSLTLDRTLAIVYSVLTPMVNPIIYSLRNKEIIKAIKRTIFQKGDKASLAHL
Outline: as §1

[16] = target: T16, OR6P1 (Homo sapiens) (UniProt Q8NGX9)
T16 sequence (whole entry): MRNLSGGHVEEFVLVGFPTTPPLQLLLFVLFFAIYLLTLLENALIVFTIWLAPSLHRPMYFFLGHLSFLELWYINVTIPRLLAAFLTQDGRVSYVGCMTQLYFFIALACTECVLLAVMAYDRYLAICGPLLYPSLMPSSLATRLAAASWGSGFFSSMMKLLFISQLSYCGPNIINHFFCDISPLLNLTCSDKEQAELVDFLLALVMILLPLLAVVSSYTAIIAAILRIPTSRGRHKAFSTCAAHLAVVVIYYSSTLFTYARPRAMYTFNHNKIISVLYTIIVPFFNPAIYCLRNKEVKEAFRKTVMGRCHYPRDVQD
Outline: as §1

[17] = target: T17, OR6Q1 (Homo sapiens) (UniProt Q8NGQ2)
T17 sequence (whole entry): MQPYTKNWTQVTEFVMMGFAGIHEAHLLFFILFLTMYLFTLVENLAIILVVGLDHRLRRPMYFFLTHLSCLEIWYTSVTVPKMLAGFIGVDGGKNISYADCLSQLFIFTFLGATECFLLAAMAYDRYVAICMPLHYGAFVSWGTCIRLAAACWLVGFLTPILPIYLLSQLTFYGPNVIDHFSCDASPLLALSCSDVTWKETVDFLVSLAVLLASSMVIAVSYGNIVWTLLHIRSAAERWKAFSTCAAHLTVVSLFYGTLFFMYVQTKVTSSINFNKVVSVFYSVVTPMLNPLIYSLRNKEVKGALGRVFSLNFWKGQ
Outline: as §1

Measured: odorant receptor agonist call;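 further: active if original authors judged signal statistically different from baseline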

CCCCCCC=CCCC=O
inactive: all assays above

CC1CCCCCCCCCCCCC(=O)C1 (stereo not drawn)
not listed: [13]
inactive: all other assays above
